Shown are actives, neighbours in structure and some others; about 2.7% of the full set was active somewhere.
CHO parental Ca = signal in parental CHO cells, OX1R antagonist counter-screen; inhibition, % at 5.6 µM; parental CHO-K1, ATP-induced calcium, Fluo-8 fluorescence; 330,000 tested, 0.63% active;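 active = inhibition above that plate's mean sample inhibition plus 3 SD, cut at about 26% in these data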
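Assay system – parental CHO cells · Reagent – ATP stimulus · Detection – intracellular calcium via Fluo-8 no-wash fluorescent dye · Evaluation – percent inhibition of ATP-evoked calcium rise, normalized to controls · Controls – ATP wells versus no-ATP DMSO wells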
OXTR agonist = activates the human oxytocin receptor. P30559. CHO-OTR cells, Fluo-8 calcium fluorescence; normalized: DMSO 0%, oxytocin 100%. activation, % at 3 µM. 320,000 tested, 0.32% active. AID 2435;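 active = activation above the mean of all tested compounds plus 3 SD, cutoff set per screening run, cut at about 20% in these data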;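 also: peak over basal fluorescence ratio from a 100 s FLIPR kinetic read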
V1aR counter = activates human V1a receptor in oxytocin agonist counter-screen | P37288 | CHO-V1R cells, Fluo-8 calcium fluorescence, agonist mode; 0% DMSO, 100% 3 nM vasopressin | activation, % at 3 µM | 320,000 tested, 0.25% active | AID 2797;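 active = activation above the mean activation of all tested compounds plus 3 SD, per screening run, cut at about 20% in these data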;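 also: signal is peak over basal fluorescence ratio across a 100 second FLIPR read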
OXTR potentiator = potentiators of human oxytocin receptor. P30559. CHO-OTR cells, Fluo-8 calcium fluorescence, potentiator mode; 0% = oxytocin EC15, 100% = EC100. activation, % at 3 µM. 320,000 tested, 0.061% active. AID 2445;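 active = activation above that plate's cutoff, the mean activation of tested compounds plus 3 SD, cut at about 6.6% in these data, passing the limit was not always enough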
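Assay system: CHO cell line stably expressing human OTR. Reagent: EC15 oxytocin agonist. Dosing: single dose, 3.0 µM nominal final compound concentration. Timing: compound 6 min at room temperature before oxytocin, 100 s read. Signal: kinetic Fluo-8 calcium fluorescence. Controls: oxytocin EC15 low and EC100 high.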
OX1R antag-1 = blocks the human orexin 1 receptor; O43613; 330,000 tested, 1.8% active; OX1R-expressing cells, FRET antagonist read-out; AID 485270; inhibition, % at 6.6 µM; in the data active = inhibition mostly above about 38%, no sharp cut-off; inactive = mostly below about 40%
Target sequence (O43613 whole entry, looked up): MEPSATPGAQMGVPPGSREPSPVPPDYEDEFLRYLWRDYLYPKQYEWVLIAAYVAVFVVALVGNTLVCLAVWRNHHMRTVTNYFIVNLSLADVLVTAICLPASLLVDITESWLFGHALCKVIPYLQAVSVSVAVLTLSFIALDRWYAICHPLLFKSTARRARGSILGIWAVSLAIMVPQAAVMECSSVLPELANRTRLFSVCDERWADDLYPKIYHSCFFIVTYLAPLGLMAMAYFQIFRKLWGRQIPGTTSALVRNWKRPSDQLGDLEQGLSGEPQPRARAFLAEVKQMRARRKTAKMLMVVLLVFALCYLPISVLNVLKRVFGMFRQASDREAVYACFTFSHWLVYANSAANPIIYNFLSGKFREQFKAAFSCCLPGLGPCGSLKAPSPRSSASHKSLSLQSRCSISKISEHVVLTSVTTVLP
OX1R antag-2 = antagonists of human orexin 1 receptor | O43613 | CHO/OX1R cells, Fluo-8 calcium fluorescence, orexin A | inhibition, % at 5 µM | 330,000 tested, 0.43% active;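 active = inhibition above its plate's threshold, mean inhibition of all tested compounds on the plate plus 3 SD, cut at about 37% in these data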
Hits are given with their value; . = inactive; / = no result shown.

SMILES	CHO parental Ca	OXTR agonist	V1aR counter	OXTR potentiator	OX1R antag-1	OX1R antag-2
CCCCn1c(N)c(Sc2ccccc2[N+](=O)[O-])c(=O)[nH]c1=O	.	.	.	.	55	.
O=C(CNC(=O)c1cccs1)N=Nc1c(O)[nH]c2ccc([N+](=O)[O-])cc12	.	.	.	.	41	.
N#Cc1c(NC(=O)c2ccccc2Cl)n(Cc2ccccc2)c2nc3ccccc3nc12	.	.	.	.	.	.
CCOC(=O)c1cc2c(=O)n3ccccc3nc2n(Cc2ccco2)c1=NC(=O)c1ccc(OC)cc1OC	.	.	.	.	.	.
N=c1c(C(=O)NCc2ccc(F)cc2)cc2c(=O)n3ccccc3nc2n1Cc1ccco1	.	.	.	.	.	.
COC(=O)c1ccc(NC(=O)CSc2ccccc2)cc1	54	.	.	.	.	54
O=C(CN1CCN(S(=O)(=O)N2CCCCC2)CC1)Nc1ccc(Cl)c(Cl)c1	32	.	.	.	.	.
Cc1sc2ncnc(NCC3(N4CCOCC4)CCCCC3)c2c1C	.	.	.	.	.	.
CC(C)c1ccc(C2=C(O)c3ccccc3C(=O)C2=O)cc1	.	.	.	.	.	.
CCOC(=O)C1(Cc2cccc(Cl)c2)CCCN(C(=O)c2cccc(C)n2)C1 (stereo unspecified)	.	.	.	.	.	.
Cc1ccc(NC(=O)CSc2ccc(C(N)=O)cc2[N+](=O)[O-])cc1C	33	.	.	.	.	.
CCOC(=O)c1sc(NC(=O)C2CCC2)cc1C	.	.	.	.	.	.
Fc1ccc2[nH]c3c(N4CCc5ccccc5C4)ncnc3c2c1	65	.	.	.	56	.
CC1CCN(CCNC(=O)C2CCCN(S(=O)(=O)c3cccc4nsnc34)C2)CC1 (stereo unspecified)	.	.	.	.	.	.
N#C/C(=C/c1ccc(N2CCOCC2)o1)c1nc2ccccc2[nH]1	.	40.4	21.4	.	.	.
CCC(=O)Nc1ccc2c(c1)C(=O)N(C)C2=O	.	.	.	.	.	.
CCn1c(SCC(=O)Nc2ccc(NC(C)=O)cc2)nc2c1c(=O)n(C)c(=O)n2C	.	.	.	.	.	.
CN(C)S(=O)(=O)N1CCc2ccc(NC(=O)c3ccc(C(F)(F)F)cc3)cc2C1	.	.	.	.	.	.
COc1ccc(CCNC2=CC(=O)N(c3ccc(F)cc3)C2=O)cc1	39.0	.	.	.	.	.
CCCCCCCCC#Cc1nc(C)ccc1OC	48	/	/	/	.	.
CN(C)CCCNC(=O)c1cc(C(=O)c2cccc(Cl)c2Cl)c[nH]1	.	.	.	.	.	.
COCCn1c(SCc2cccc([N+](=O)[O-])c2)nc2ccccc2c1=O	.	.	.	.	.	.
CCOC(=O)c1c(NC(=O)C(C)N2CCN(C(=O)c3ccco3)CC2)sc2c1CCCC2 (stereo unspecified)	60	.	.	.	.	66
COc1ccc(CN(C)S(=O)(=O)c2nnc(NC(=O)c3ccccc3OC)s2)cc1OC	.	.	.	.	49	.
O=C(NCc1ccco1)c1cc(-c2ccccc2)nc2ccccc12	.	.	.	.	.	.
SMILES	CHO parental Ca	OXTR agonist	V1aR counter	OXTR potentiator	OX1R antag-1	OX1R antag-2
CC1CCN(CCC(=O)N/N=C/c2ccc([N+](=O)[O-])cc2)CC1	.	.	.	.	45	.
CSc1nnc(-c2ccc([N+](=O)[O-])cc2)o1	.	.	.	.	62	.
Cc1ccc(S(=O)(=O)N2CCC3(CC2)OCCO3)s1	.	.	.	.	.	.
O=C(Nc1ccc(CN2CCCCC2)cc1)Nc1ccc(Br)cc1Cl	.	.	.	.	.	.
CCOC(=O)CC(C)(C)/C(C)=N/Nc1ccc([N+](=O)[O-])cc1[N+](=O)[O-]	.	.	.	.	54.4	.
CCc1sc(C(=O)Nc2cccnc2)cc1Br	.	.	.	.	.	.
COC(=O)c1c(NC(=O)c2ccco2)sc(C)c1C	.	.	.	.	59	.
CC(C)C[C@H](NC(=O)c1nc[nH]c1C(=O)NC1CCN(C(=O)OC(C)(C)C)CC1)C(=O)OCc1ccccc1	34	.	.	.	.	.
N#CCC(=O)Nc1ccc(C(=O)OCC(=O)c2c[nH]c3ccccc23)cc1	.	.	.	.	39	.
CC(=O)c1c(C)[nH]c(C(=O)CSc2ccc(F)cc2)c1C	33	.	.	.	.	.
CC(C)(C)[C@H]1COC(=O)[C@@H](Cc2ccc(F)cc2)C/C=C\C[C@@H](CC(=O)N[C@@H](CO)Cc2ccccc2)C(=O)N1	.	.	.	.	62	.
COc1ccccc1C(=O)NCCC(=O)Nc1ccc(S(=O)(=O)N2CC(C)CC(C)C2)cc1 (stereo unspecified)	.	.	.	.	.	.
O=C1N(c2ccccc2C(F)(F)F)O[C@]1(c1ccccc1)C1CCCC1	.	.	.	.	.	.
O=c1[nH]c2ccccc2c2nc3ccccn3c12	.	.	.	.	.	.
CCOP(=O)(OCC)C(NC(=O)c1cc([N+](=O)[O-])cc([N+](=O)[O-])c1)C(F)(F)F (stereo unspecified)	.	.	.	.	67	.
c1ccc2c(c1)[nH]c1nc3nncn3nc12	.	.	.	.	53	.
CCC(=O)N1CCc2cc(S(=O)(=O)NCCC(=O)N3CCc4ccccc4C3)ccc21	.	.	.	.	.	.
COCCN(C(=S)Nc1cccc(C)c1)C(C)c1cccs1 (stereo unspecified)	.	.	.	.	.	.
CCCCN(C(=O)c1cc(S(=O)(=O)N2CCCCCC2)ccc1OC)c1c(N)n(CCC)c(=O)[nH]c1=O	.	.	.	.	.	.
CNC(=O)c1cccc(NC(=O)CCCNC(=O)c2ccc(Cl)cc2)c1	.	.	.	.	.	.
Oc1ccc2ccccc2c1C=NCc1cn2ccsc2n1	.	.	.	.	65	.
COc1ccc(CN(C(=O)CN2C(=O)COc3ccccc32)C2CCCC2)c(OC)c1	.	.	.	.	58	.
COCC(=O)NC1CCN(CC(=O)Nc2ccc(OC)cc2[N+](=O)[O-])CC1	.	.	.	.	41	.
COc1ccc(Br)cc1/C=N/NC(=O)c1ccc2nc[nH]c2c1	.	.	.	.	41	.
COc1ccccc1CC(Cc1nc2ccccc2[nH]1)c1nc2ccccc2[nH]1 (stereo unspecified)	.	.	.	.	.	.
CCOc1ccc(C(CCc2ccccc2)NC(=O)c2ccccc2OC)cc1OCC (stereo unspecified)	.	.	.	.	.	47
CN(C)c1ccc(/C=N/NC(=O)c2nnn(-c3nonc3N)c2CN(C)c2ccccc2)cc1	.	.	.	.	.	.
CCOc1ccc(-n2c(=S)sc3c(=O)n(-c4ccc(F)cc4)c(SCC(=O)O)nc32)cc1	.	.	.	.	.	.
